From ChEMBL document CHEMBL5149972, “Novel Antimalarial Tetrazoles and Amides Active against the Hemoglobin Degradation Pathway in Plasmodium falciparum” (J Med Chem, 2021)
Converted amounts (≈) assume the structure as drawn. The source made the active and inactive calls. The calls are words filed in the database; no cut-off is given here.

Columns and labels:
Hemozoin = test: Inhibition of Beta-hematin assessed as bis-pyridyl-Fe(III)PPIX complex formation incubated for 5 hrs by NP40 detergent-mediated colorimetric assay
Plasmodium falciparum [1] = test: Antiplasmodial activity against asexual blood stage Plasmodium falciparum 3D7 infected in human RBC assessed as parasite growth inhibition incubated for 72 hrs by SYBR Green dye based fluorescence assay; type: functional, organism-based
In short: (§1)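 Blood-stage cultures at 2% hematocrit, human O+ RBCs, RPMI 1640 + 25 mM HEPES, 0.5% Albumax-I, 23 mM bicarbonate, 92 μM hypoxanthine. Start at 0.5% parasitemia; 72 h at 37°C, 5% CO₂; freeze-thaw, then SYBR Green in saponin/Triton lysis buffer, 4 h RT dark; fluorescence ex 485/em 535 nm. 10-point curves, technical duplicates or triplicates, final 0.5% DMSO; four-parameter fit gives EC₅₀; mean ± std dev of biological replicates.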

[2] = (§2) Cytotoxicity against human HepG2 cells assessed as reduction in cell viability incubated for 72 hrs by CellTiter-Glo assay; type: toxicity, cell-based; conditions: HepG2 cells
Plasmodium falciparum [3] = test: Antiplasmodial activity against Plasmodium falciparum NF54 expressing transgenic luciferase assessed as parasite kill rate at trophozoite stage incubated for 72 hrs by bioluminescence relative rate of kill (BRRoK) assay; type: functional, organism-based; conditions: RBC
Plasmodium falciparum [4] = test: Antiplasmodial activity against Plasmodium falciparum NF54 expressing transgenic luciferase assessed as parasite kill rate at trophozoite stage incubated for 6 hrs by bioluminescence relative rate of kill (BRRoK) assay; type: functional, organism-based; conditions: RBC
HepG2 = test: as §2; type: toxicity, cell-based; conditions: hepg2, 72 h
Plasmodium falciparum [5] = test: Antiplasmodial activity against drug resistant Plasmodium falciparum Dd2 infected in human RBC assessed as parasite growth inhibition incubated for 72 hrs by SYBR Green dye based fluorescence assay; type: functional, organism-based; in short: as §1
[6] = Metabolic stability in human liver microsomes assessed as intrinsic clearance per mg of protein at 1 uM incubated for 60 mins presence of NADPH regenerating buffer system by LC-MS analysis; type: ADME, Microsome; conditions: 1 h
[7] = Kinetic solubility of compound in PBS at pH 2 by HPLC analysis; type: physicochemical; conditions: read-out: Kinetic_solubility
[8] = Kinetic solubility of compound in PBS at pH 6.5 by HPLC analysis; type: physicochemical; conditions: read-out: Kinetic_solubility
Plasmodium falciparum [9] = test: Antiplasmodial activity against Plasmodium falciparum 3D7 infected in human RBC assessed as parasite growth inhibition incubated for 48 hrs by 3H-hypoxanthine incorporation assay; type: functional, organism-based; conditions: 3D7, Erythrocyte
Plasmodium falciparum [10] = test: Antiplasmodial activity against Plasmodium falciparum 3D7 assessed as parasite growth inhibition incubated for 48 hrs followed by compound washout further infected in RBC cells for 28 days by hemocrit analysis; type: functional, organism-based
Plasmodium falciparum [11] = test: Antiplasmodial activity against Plasmodium falciparum NF54 infected in human RBC assessed as parasite growth inhibition incubated for 72 hrs by SYBR Green dye based fluorescence assay; type: functional, organism-based; conditions: NF54, Erythrocyte
Plasmodium falciparum [12] = test: Antiplasmodial activity against chloroquine and pyrimethamine resistant Plasmodium falciparum K1 infected in human RBC assessed as parasite growth inhibition incubated for 72 hrs by SYBR Green dye based fluorescence assay; type: functional, organism-based; conditions: K1, Erythrocyte
Plasmodium falciparum [13] = test: Antiplasmodial activity against chloroquine and pyrimethamine resistant Plasmodium falciparum 7G8 infected in human RBC assessed as parasite growth inhibition incubated for 72 hrs by SYBR Green dye based fluorescence assay; type: functional, organism-based; conditions: 7G8, Erythrocyte
Plasmodium falciparum [14] = test: Antiplasmodial activity against chloroquine, atovaquone and pyrimethamine resistant Plasmodium falciparum TM90C2B infected in human RBC assessed as parasite growth inhibition incubated for 72 hrs by SYBR Green dye based fluorescence assay; type: functional, organism-based; conditions: Erythrocyte
Plasmodium falciparum [15] = test: Antiplasmodial activity against piperaquine and pyrimethamine resistant Plasmodium falciparum RF12 infected in human RBC assessed as parasite growth inhibition incubated for 72 hrs by SYBR Green dye based fluorescence assay; type: functional, organism-based; conditions: RF12, Erythrocyte
Plasmodium falciparum [16] = test: Antiplasmodial activity against chloroquine and pyrimethamine resistant Plasmodium falciparum Dd2 infected in human RBC assessed as parasite growth inhibition incubated for 72 hrs by SYBR Green dye based fluorescence assay; type: functional, organism-based; conditions: Dd2, Erythrocyte
In short: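 O+ human RBCs at 2% hematocrit and 0.5% starting parasitemia, in RPMI 1640 with 25 mM HEPES, 0.5% Albumax-I, bicarbonate and hypoxanthine. Serial dilutions in triplicate, 0.5% DMSO final, 72 h at 37°C, 5% CO2. Frozen at −80°C, lysed with SYBR Green in saponin/Triton buffer for 4 h in the dark. Ex 485/em 535 nm. EC50 from four-parameter fit; biphasic fit where curves were biphasic.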

Plasmodium falciparum [17] = test: Antiplasmodial activity against chloroquine resistant Plasmodium falciparum Dd2-GC03 mutant replaced with 3D7 pfcrt sequence at endogenous pfcrt Dd2 locus infected in human RBC assessed as parasite growth inhibition incubated for 72 hrs by SYBR Green dye based fluorescence assay; type: functional, organism-based; conditions: Erythrocyte
In short: (§3)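 Gene-edited Dd2 lines with the endogenous pfcrt locus replaced by zinc-finger nuclease editing. Concentration-response curves run with technical duplicates at each concentration; values are the average of two biological replicates, with std dev given where more replicates were collected.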

Plasmodium falciparum [18] = test: (§4) Antiplasmodial activity against chloroquine resistant Plasmodium falciparum Dd2-Dd2 mutant replaced with recombinant Dd2 sequence at endogenous pfcrt Dd2 locus infected in human RBC assessed as parasite growth inhibition incubated for 72 hrs by SYBR Green dye based fluorescence assay; type: functional, organism-based; conditions: Erythrocyte; in short: as §3
Plasmodium falciparum [19] = test: as §4, with “chloroquine and piperaquine” for “chloroquine”, “Dd2-M343L” for “Dd2-Dd2”, “with endogenous pfcrt locus with the” for “with”, “sequence and the PPQ resistance-conferring M343L” for “sequence”; type: functional, organism-based; conditions: Erythrocyte; in short: as §3
Plasmodium falciparum [20] = test: Antiplasmodial activity against lab-derived […] resistant Plasmodium falciparum Dd2-PfeEF2 mutant infected in human RBC assessed as parasite growth inhibition incubated for 72 hrs by SYBR Green dye based fluorescence assay; type: functional, organism-based; conditions: Erythrocyte
Plasmodium falciparum [21] = test: Antiplasmodial activity against lab-derived MMV390048 resistant Plasmodium falciparum Dd2-Pfpi4K mutant infected in human RBC assessed as parasite growth inhibition incubated for 72 hrs by SYBR Green dye based fluorescence assay; type: functional, organism-based; conditions: Erythrocyte
Plasmodium falciparum [22] = test: Antiplasmodial activity against lab-derived DSM265 resistant Plasmodium falciparum Dd2-PfDHODH mutant infected in human RBC assessed as parasite growth inhibition incubated for 72 hrs by SYBR Green dye based fluorescence assay; type: functional, organism-based; conditions: Erythrocyte
Plasmodium falciparum [23] = test: Antiplasmodial activity against lab-derived ELQ300 resistant Plasmodium falciparum Dd2-PfCytB mutant infected in human RBC assessed as parasite growth inhibition incubated for 72 hrs by SYBR Green dye based fluorescence assay; type: functional, organism-based; conditions: Erythrocyte
[24] = Inhibition of hemozoin formation in sorbitol-synchronized early ring stage plasmodium falciparum NF54 trophozoites assessed as fold increase in free heme-Fe level at 3 times EC50 incubated for 32 hrs by flow cytometry analysis; type: functional
In short: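 Trophozoites were saponin-released (0.05%), PBS-washed, counted by flow cytometry, then hypotonically lysed and sonicated. Heme was fractionated with HEPES, SDS, pyridine and NaOH and read as Fe(III)heme–pyridine absorbance against a heme standard curve (fg/cell). Three biological replicates; Student's t-test.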

[25] = Plasmodium falciparum, 3D7, Erythrocyte, 72 h
[26] = Plasmodium falciparum, Dd2, Erythrocyte, 72 h

Row | Compound | EC50 (Plasmodium falciparum [1]; [25]) [µM] | CC50 at 72 h [2] [µM] | CC50 (HepG2) [µM] | EC50 (Plasmodium falciparum [5]; [26]) [µM] | solubility kinetic [7] [µg/mL] | solubility kinetic [8] [µg/mL] | also measured
1 | Cc1cc(Nc2ccc3ccccc3c2)n2ncnc2n1 | – | – | – | – | – | – | IC50 (Hemozoin): > 1000 µM
2 | CC(=O)c1ccc(NC(=O)c2ccc(NC(=O)C3COc4ccccc4O3)cc2)cc1 (stereo unspecified) | 0.71 | > 30 | – | – | – | – | Activity (Plasmodium falciparum [3]): Active; Activity (Plasmodium falciparum [4]): Active
3 | CCC(C(=O)Nc1cccc(Cl)c1)N1C(=O)C(C)N=C(c2ccccc2)c2ccccc21 (stereo unspecified) | 0.31 | > 30 | – | – | – | – | Activity (Plasmodium falciparum [3]): Active; Activity (Plasmodium falciparum [4]): Active
4 | Cc1ncc(C(C(=O)N(C)c2ccccc2C)N(Cc2cccc(C(F)(F)F)c2)C2CC2)cn1 (racemic) | 7.5 | – | > 30 | 7.7 | – | – | –
5 | Cc1ccccc1-n1nnnc1C(c1cncnc1)N(Cc1cc(F)cc(C(F)(F)F)c1)C1CC1 (racemic) | 0.37 | 36 | – | – | – | – | EC50 (Plasmodium falciparum [5]; rbc): 1.2 µM
6 | COc1ccc(Br)cc1CN(C)C(c1ccccc1)c1nnnn1-c1ccccc1C (racemic) | – | – | > 30 | 5.4 | – | – | EC50 (Plasmodium falciparum [1]; rbc): 3.5 µM; IC50 (Hemozoin): > 1000 µM
7 | O=C(C(c1cccnc1)N(Cc1cccc(C(F)(F)F)c1)C1CC1)N1CCCCC1 (racemic) | 1.8 | – | > 20 | 4.2 | > 100 | 25 (≈ 59.9 µM) | CLH [6]: 244 µL/min/mg
8 | Cc1ccccc1-n1nnnc1C(c1cncnc1)N(Cc1cccc(C(F)(F)F)c1)C1CC1 (racemic) | 0.4 | 33 | – | 1.8 | 1.5 (≈ 3.22 µM) | 1.5 (≈ 3.22 µM) | EC50 (Plasmodium falciparum [9]): 1.7 µM; Activity (Plasmodium falciparum [10]): Active; EC50 (Plasmodium falciparum [11]): 0.83 µM; EC50 (Plasmodium falciparum [12]): 0.46 µM; EC50 (Plasmodium falciparum [13]): 0.16 µM; EC50 (Plasmodium falciparum [14]): 0.66 µM; EC50 (Plasmodium falciparum [15]): 1.1 µM; EC50 (Plasmodium falciparum [16]): 1.8 µM; EC50 (Plasmodium falciparum [17]): 4.8 µM; EC50 (Plasmodium falciparum [18]): 2.4 µM; EC50 (Plasmodium falciparum [19]): 0.9 µM; EC50 (Plasmodium falciparum [20]): 1.6 µM; EC50 (Plasmodium falciparum [21]): 2 µM; EC50 (Plasmodium falciparum [22]): 2 µM; EC50 (Plasmodium falciparum [23]): 2 µM; IC50 (Hemozoin): 310 µM; fold change (FC) [24]: 6
9 | COc1ccc(C(F)(F)F)cc1CN(C1CC1)C(c1cccnc1)c1nnnn1-c1ccccc1C (racemic) | 0.49 | – | – | 0.48 | 12.5 (≈ 25.3 µM) | 1.6 (≈ 3.24 µM) | CLH [6]: 154 µL/min/mg
10 | CCCN(C(C(=O)N(C)c1ccccc1C)c1cccnc1)C1(c2cccc(C(F)(F)F)c2)CC1 (racemic) | 0.21 | – | > 15 | 0.33 | – | – | –
11 | Cc1ccccc1N(C)C(=O)C(c1cccnc1)N(Cc1cccc(C(F)(F)F)c1)C1CC1 (racemic) | 0.34 | – | > 30 | 0.59 | > 100 | 6.3 (≈ 13.9 µM) | CLH [6]: 781 µL/min/mg
